The source made the active and inactive calls. No cut-off for these calls is given here.
Columns and labels:
Mus musculus [1] = assay: Antinociceptive activity in Albino Swiss mouse assessed as inhibition of acetic acid-induced writhing response at 0.05 ED50, ip administered 60 mins prior to test measured for 10 mins in presence of opioid receptor antagonist naloxone; assay type: functional, organism-based
Mus musculus [2] = assay: Decrease in body temperature in Albino Swiss mouse at 0.1 ED50, ip administered 60 mins before test measured 60 to 120 mins post dose; assay type: functional, organism-based
Summary of the method: (§1)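 Normothermic male Albino Swiss mice; rectal temperature by thermistor thermometer. Baseline taken as mean of readings at 60 and 30 min before dosing; i.p. dose (0.1 ED50, 0.5% methylcellulose vehicle) then readings at 30, 60, 90, 120 min (to 180 min for some). Change = final minus initial; Bonferroni post hoc test.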

Mus musculus [3] = assay: Inhibition of amphetamine-induced hyperlocomotion in Albino Swiss mouse at 0.1 ED50, ip administered 60 mins prior to test measured for 30 mins by photoresistor actometer analysis; assay type: functional
Summary of the method: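 Single male Albino Swiss mice; compound i.p. 60 min and amphetamine 5 mg/kg s.c. 30 min before test. Photoresistor actometers (circular cage, two light beams) counted beam crossings over 30 min; mean ± SEM, Dunnett's test vs control.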

Mus musculus [4] = assay: Protection against pentetrazol-induced mortality in Albino Swiss mouse at 0.05 ED50, ip administered 60 mins prior to test; assay type: functional, organism-based
Summary of the method: (§2)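 Male Albino Swiss mice (18-30 g); compound given i.p. as suspension in 0.5% methylcellulose 60 min before test; pentylenetetrazole 110 mg/kg s.c. Scored as number of mice with clonic seizures, tonic convulsions and deaths per animals tested; Fisher's exact test vs solvent control.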

[5] = biological target: 5-hydroxytryptamine receptor 2A (Rattus norvegicus, UniProt P14842); assay: Displacement of [3H]ketanserin from 5HT2A receptor in Sprague-Dawley rat brain cortex incubated for 15 mins
Summary of the method: (§3)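 Rat frontal cortex homogenized in 50 mM Tris-HCl, 0.5 mM EDTA, 10 mM MgCl2, pH 7.4, washed, resuspended with 0.1% ascorbate and pargyline. Triplicates: 5-HT2A used 0.4 nM [3H]ketanserin, cinanserin for nonspecific binding; 5-HT2C used 1 nM [3H]mesulergine, mianserin nonspecific, 100 nM spiperone added. 15 min at 37 C, glass-fiber filtration.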

Mus musculus [6] = assay: Antinociceptive activity in Albino Swiss mouse assessed as inhibition of acetic acid-induced writhing response at 0.1 ED50, ip administered 60 mins prior to test measured for 10 mins; assay type: functional, organism-based
Summary of the method: (§4)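 Male Albino Swiss mice, i.p. dosing in 0.5% methylcellulose 60 min beforehand; 0.6% acetic acid injected i.p., writhing episodes counted for 10 min beginning 5 min after acid. Mean ± SEM; one-way ANOVA with Dunnett's test vs control.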

Mus musculus [7] = assay: Neurotoxicity in Albino Swiss mouse assessed as induction of myorelaxation at 0.0125 to 0.1 ED50, ip after 60 mins by rotarod test; assay type: toxicity, organism-based; details: in vivo, 1 h
Mus musculus [8] = assay: Neurotoxicity in Albino Swiss mouse assessed as induction of myorelaxation at 0.0125 to 0.1 ED50, ip after 60 mins by chimney test; assay type: toxicity, organism-based; details: in vivo, 1 h
Mus musculus [9] = assay: Inhibition of 5-HTP-induced head twitch response in Albino Swiss mouse at 0.1 ED50, ip administered 60 mins before 5-HTP injection relative to untreated control; assay type: functional
Summary of the method: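 Male Albino Swiss mice given compound i.p. (0.1 ED50, 0.5% methylcellulose) 60 min before the test; L-5-HTP 230 mg/kg i.p. injected immediately before. Head twitches counted; mean ± SEM, Dunnett's test vs control.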

Mus musculus [10] = assay: Anticonvulsant activity in Albino Swiss mouse assessed as protection against pentetrazol-induced clonic seizure at 0.1 ED50, ip administered 60 mins prior to test relative to untreated control; assay type: functional; summary of the method: as §2
Mus musculus [11] = assay: Antinociceptive activity in Albino Swiss mouse assessed as inhibition of acetic acid-induced writhing response at 0.025 to 0.05 ED50, ip administered 60 mins prior to test measured for 10 mins; assay type: functional, organism-based; summary of the method: as §4
Mus musculus [12] = assay: Neurotoxicity in Albino Swiss mouse assessed as impairment in motor coordination at 0.0125 to 0.1 ED50, ip after 60 mins by chimney test; assay type: toxicity, organism-based; details: in vivo, 1 h
Mus musculus [13] = assay: Toxicity in ip dosed Albino Swiss mouse assessed as loss of righting reflex administered 60 mins before test measured up to 48 hrs; assay type: organism-based; details: in vivo
Summary of the method: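 Acute toxicity in male Albino Swiss mice by Litchfield-Wilcoxon method: ED50 for loss of righting reflex after i.p. dosing, observed at 15, 30, 60, 180 min and 24, 48 h.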

Mus musculus [14] = assay: Neurotoxicity in Albino Swiss mouse assessed as impairment in motor coordination at 0.0125 to 0.1 ED50, ip after 60 mins by rotarod test; assay type: toxicity, organism-based; details: in vivo, 1 h
[15] = biological target: T1, 5-hydroxytryptamine receptor 2C (Rattus norvegicus, UniProt P08909); assay: Displacement of [3H]mesulergine from 5HT2C receptor in Sprague-Dawley rat brain cortex incubated for 15 mins; summary of the method: as §3
T1 sequence (P08909 whole entry): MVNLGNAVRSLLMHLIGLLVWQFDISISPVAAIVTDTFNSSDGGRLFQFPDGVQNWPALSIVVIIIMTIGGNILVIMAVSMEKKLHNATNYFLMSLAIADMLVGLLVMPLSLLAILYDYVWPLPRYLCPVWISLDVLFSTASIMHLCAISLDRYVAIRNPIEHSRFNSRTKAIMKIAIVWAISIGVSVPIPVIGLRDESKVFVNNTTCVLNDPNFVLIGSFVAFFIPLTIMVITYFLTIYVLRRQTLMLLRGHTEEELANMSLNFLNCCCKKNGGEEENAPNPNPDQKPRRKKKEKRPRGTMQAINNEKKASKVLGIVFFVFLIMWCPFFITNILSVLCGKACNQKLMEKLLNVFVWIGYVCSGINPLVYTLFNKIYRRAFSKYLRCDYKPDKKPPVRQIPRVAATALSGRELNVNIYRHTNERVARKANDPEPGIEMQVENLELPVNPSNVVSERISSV

Mus musculus [16] = assay: Toxicity in Albino Swiss mouse assessed as inhibition of spontaneous locomotor activity at 0.1 ED50, ip administered 60 mins before test measured for 30 mins by photoresistor actometer analysis; assay type: organism-based; details: in vivo, 0.5 h
Summary of the method: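 Spontaneous locomotion of single male Albino Swiss mice recorded in two-beam photoresistor actometers as beam crossings for 30 min, beginning 60 min after i.p. compound (suspension in 0.5% methylcellulose).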

Mus musculus [17] = assay: Anticonvulsant activity in Albino Swiss mouse assessed as protection against pentetrazol-induced tonic seizure at 0.1 ED50, ip administered 60 mins prior to test relative to untreated control; assay type: functional; summary of the method: as §2
Mus musculus [18] = assay: Inhibition of (+/-)DOI-induced head twitch response in Albino Swiss mouse at 73.1 mg/kg, ip administered 60 mins before (+/-)DOI injection measured for 20 mins relative to untreated control; assay type: functional
Summary of the method: (§5)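 Male Albino Swiss mice; compounds suspended in 0.5% methylcellulose, injected i.p. 60 min before (±)DOI 2.5 mg/kg i.p.; head twitches counted over 20 min. Mean ± SEM, percent reduction versus DOI-treated group; one-way ANOVA with Bonferroni post hoc test.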

Mus musculus [19] = assay: Effect on body temperature in Albino Swiss mouse at 0.1 ED50, ip administered 60 mins before test measured 30 to 180 mins post dose; assay type: functional, organism-based; summary of the method: as §1
Mus musculus [20] = assay: Inhibition of (+/-)DOI-induced head twitch response in ip dosed Albino Swiss mouse administered 60 mins before (+/-)DOI injection measured for 20 mins; assay type: functional, organism-based; summary of the method: as §5
Mus musculus [21] = assay: Protection against pentetrazol-induced mortality in Albino Swiss mouse at 0.1 ED50, ip administered 60 mins prior to test relative to untreated control; assay type: functional
Summary of the method: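 Male Albino Swiss mice (18–30 g). Compound given i.p. as suspension in 0.5% methylcellulose (10 mL/kg), 60 min before test; controls got vehicle. Dose expressed as fraction of ED50 (loss of righting reflex within 48 h). Convulsions induced by pentylenetetrazole 110 mg/kg s.c.; dead animals counted per group (n=10; control n=16). Significance vs control by Fisher's exact test.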

Mus musculus [22] = assay: Inhibition of (+/-)DOI-induced head twitch response in Albino Swiss mouse at 36.55 mg/kg, ip administered 60 mins before (+/-)DOI injection measured for 20 mins relative to untreated control; assay type: functional; summary of the method: as §5
Mus musculus [23] = assay: Inhibition of (+/-)DOI-induced head twitch response in Albino Swiss mouse at 5 mg/kg, ip administered 60 mins before (+/-)DOI injection measured for 20 mins relative to untreated control; assay type: functional; summary of the method: as §5
Mus musculus [24] = assay: Inhibition of 5-HTP-induced head twitch response in ddY mouse at >=1 mg/kg, po administered 1 hr before 5-HTP injection measured after 30 mins relative to untreated control; assay type: functional
Mus musculus [25] = assay: Increase in body temperature in Albino Swiss mouse at 0.1 ED50, ip administered 60 mins before test measured 30 to 90 mins post dose; assay type: functional, organism-based; summary of the method: as §1

5-hydroxytryptamine receptor 2A, sequence (P14842 whole entry): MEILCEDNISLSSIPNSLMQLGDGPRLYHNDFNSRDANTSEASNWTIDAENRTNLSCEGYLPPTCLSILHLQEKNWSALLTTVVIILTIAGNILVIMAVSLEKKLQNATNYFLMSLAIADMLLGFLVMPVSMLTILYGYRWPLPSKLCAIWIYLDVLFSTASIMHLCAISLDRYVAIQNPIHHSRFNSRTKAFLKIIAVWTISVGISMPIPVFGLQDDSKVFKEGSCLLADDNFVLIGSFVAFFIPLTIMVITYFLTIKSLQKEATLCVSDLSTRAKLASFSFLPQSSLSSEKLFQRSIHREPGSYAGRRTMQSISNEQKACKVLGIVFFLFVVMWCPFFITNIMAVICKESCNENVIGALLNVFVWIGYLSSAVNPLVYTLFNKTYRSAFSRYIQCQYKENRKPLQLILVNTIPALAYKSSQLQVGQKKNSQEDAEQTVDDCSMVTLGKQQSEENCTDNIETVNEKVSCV

SMILES	inhibition (Mus musculus [1])	inhibition (Mus musculus [3])	Ki [5] [µM]	inhibition (Mus musculus [6])	Activity (Mus musculus [7])	Activity (Mus musculus [8])	inhibition (INH) (Mus musculus [9]) [%]	Activity (Mus musculus [10])	inhibition (Mus musculus [11])	Activity (Mus musculus [12])	ED50 (Mus musculus [13]) [mg/kg]	Activity (Mus musculus [14])	Ki [15] [µM]	Activity (Mus musculus [16])	Activity (Mus musculus [17]) [%]	inhibition (INH) (Mus musculus [24]) [%]	also measured
O=[N+]([O-])c1cc(NC(=S)NCc2ccccc2)ccc1Cl	Active	inactive	> 10	Active	Non-toxic	Non-toxic	70.5	43.75%	Active	Non-toxic	909	Non-toxic	> 10	Non-toxic	43.75	–	Activity (Mus musculus [2]): Active; Activity (Mus musculus [4]): Active
FC(F)(F)c1cccc(NC(S)=NCc2ccccc2)c1	Active	Active	0.0006	Active	Non-toxic	Non-toxic	73.3	40%	Active	Non-toxic	731.3	Non-toxic	> 10	Non-toxic	46.66	–	inhibition in vivo at 73.1 mg/kg (Mus musculus [18]): 72.2%; Activity (Mus musculus [19]): inactive; inhibition (Mus musculus [20]): Dose-dependent effect; Activity (Mus musculus [21]): Active; inhibition in vivo at 36.55 mg/kg (Mus musculus [22]): 69.4%
O=C(c1ccc(F)cc1)C1CCN(CCn2c(=O)[nH]c3ccccc3c2=O)CC1 [KETANSERIN]	–	–	–	–	–	–	–	–	–	–	–	–	–	–	–	>80	inhibition in vivo at 5 mg/kg (Mus musculus [23]): 100%
COc1ccc(NC(=S)Nc2cccc(C(F)(F)F)c2)cc1	–	Active	> 10	–	Non-toxic	Non-toxic	–	inactive	–	Non-toxic	771.4	Non-toxic	> 10	Non-toxic	–	–	Activity (Mus musculus [25]): Active; inhibition (Mus musculus [9]): inactive
Cc1nc2sccn2c(=O)c1CCN1CCC(=C(c2ccc(F)cc2)c2ccc(F)cc2)CC1 [RITANSERIN]	–	–	–	–	–	–	–	–	–	–	–	–	–	–	–	>80	–
O=[N+]([O-])c1cc(NC(=S)Nc2ccccc2)ccc1Cl	–	–	> 10	–	–	–	–	–	–	–	–	–	> 10	–	–	–	–
